Experimental data from ChEMBL document CHEMBL1221316, “Synthesis of new oxathiazinane dioxides and their in vitro cancer cell growth inhibitory activity” (Bioorg Med Chem Lett, 2010).

Key:
SK-BR-3 [1] = test: Cytotoxicity against human SKBR3 cells assessed as cell viability at 50 uM after 72 hrs by MTS assay; assay type: functional; details: SK-BR-3, 72 h, read-out: Activity
Method in brief: (§1)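 SKBR3 breast cancer cells were exposed to compound for 72 h. Viability was measured by MTS and reported as % viability at each of five concentrations: 6.25, 12.5, 25, 50 and 100. A viability-versus-concentration plot was also made.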

SK-BR-3 [2] = test: Cytotoxicity against human SKBR3 cells assessed as cell viability at 25 uM after 72 hrs by MTS assay; assay type: functional; details: SK-BR-3, 72 h, read-out: Activity; method in brief: as §1
SK-BR-3 [3] = test: Cytotoxicity against human SKBR3 cells assessed as cell viability at 6.25 uM after 72 hrs by MTS assay; assay type: functional; details: SK-BR-3, 72 h, read-out: Activity; method in brief: as §1
SK-BR-3 [4] = test: Cytotoxicity against human SKBR3 cells assessed as cell viability at 12.5 uM after 72 hrs by MTS assay; assay type: functional; details: SK-BR-3, 72 h, read-out: Activity; method in brief: as §1
SK-BR-3 [5] = test: Cytotoxicity against human SKBR3 cells assessed as cell viability at 100 uM after 72 hrs by MTS assay; assay type: functional; details: SK-BR-3, 72 h, read-out: Activity; method in brief: as §1
SK-BR-3 [6] = test: Cytotoxicity against human SKBR3 cells after 72 hrs by MTS assay; assay type: functional, cell-based; details: SK-BR-3, 72 h; method in brief: as §1

Row | Compound | viability at 50 µM (SK-BR-3 [1]) [%] | viability at 25 µM (SK-BR-3 [2]) [%] | viability at 6.25 µM (SK-BR-3 [3]) [%] | viability at 12.5 µM (SK-BR-3 [4]) [%] | viability at 100 µM (SK-BR-3 [5]) [%] | IC50 (SK-BR-3 [6]) [µM]
1 | O=S1(=O)COC[C@@H](COCc2ccccc2)N1 | 80 | 100 | 100 | 100 | 16 | 
2 | O=S1(=O)COC[C@H](COCc2ccccc2)N1 | 51 | 78 | 100 | 94 | 22 | 
3 | O=S1(=O)COC[C@@H](COCc2ccc(-c3ccccc3)cc2)N1 | 44 | 75 | 75 | 75 | 46 | 
4 | O=S1(=O)COC[C@@H](COCc2ccc(-c3ccc(CBr)cc3)cc2)N1 | 10 | 10 | 66 | 34 | 10 | 10
5 | O=S1(=O)COC[C@H](COCc2ccc(-c3ccc(CBr)cc3)cc2)N1 | 18 | 26 | 99 | 81 | 20 | 10
6 | O=S1(=O)COC[C@@H](COCc2ccccc2)N1Cc1ccccc1 | 83 | 88 | 89 | 82 | 82 | 
7 | O=S1(=O)COC[C@H](COCc2ccccc2)N1Cc1ccccc1 | 87 | 82 | 81 | 80 | 96 | 
8 | CCCCCCCC/C=C\CCCCCCCCOC[C@@H]1COCS(=O)(=O)N1Cc1ccccc1 | 100 | 99 | 100 | 100 | 100 | 
9 | CCCCCCCC/C=C\CCCCCCCCOC[C@H]1COCS(=O)(=O)N1Cc1ccccc1 | 82 | 81 | 71 | 81 | 96 | 
10 | O=S1(=O)COC[C@@H](COCc2ccc(F)cc2)N1Cc1ccccc1 | 99 | 88 | 93 | 86 | 96 | 
11 | COc1cccc(COC[C@@H]2COCS(=O)(=O)N2Cc2ccccc2)c1 | 96 | 100 | 100 | 100 | 89 | 
12 | O=C(OC[C@@H]1COCS(=O)(=O)N1Cc1ccccc1)c1ccccc1 | 89 | 88 | 81 | 98 | 100 | 
13 | CN1[C@H](COCc2ccccc2)COCS1(=O)=O | 83 | 88 | 85 | 81 | 82 | 
14 | CCCCCCCC/C=C\CCCCCCCCOC[C@@H]1COCS(=O)(=O)N1C | 65 | 65 | 72 | 71 | 65 | 
15 | CN1[C@H](COCc2ccc(-c3ccccc3)cc2)COCS1(=O)=O | 61 | 60 | 89 | 66 | 52 | 
16 | CN1[C@H](COCc2ccc3ccccc3c2)COCS1(=O)=O | 74 | 73 | 81 | 82 | 74 | 
